From PubChem BioAssay
Vif inh: HIV Vif inhibition; HEK293T cells, Vif self-association by quenched fluorescence, imaging, 24 h; inhibition, % at 7.49 µM; 0.35% of 340,000 active; in the data active = inhibition above about 50%, passing the limit was not always enough; inconclusive = no clear call, values can overlap the other calls; inactive = below about 31%
Wnt bcat act: activates Wnt/beta-catenin signaling in a reporter cell assay | activation, % at 9.35 µM | AID 743398 | 1.2% of 300,000 active | activator, plate reader; in the data active = activation above about 30%, passing the limit was not always enough; inconclusive = no clear call, values can overlap the other calls;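 also: 0% = neutral control wells and 100% = positive control wells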
MITF TRPM1 HTS: increases MITF-driven TRPM1 promoter luciferase signal. SK-MEL-5 TRPM1-promoter luciferase, 24 h; % of positive control, neutral wells = 0. activation, % at 12.5 µM. 0.75% of 300,000 active;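 active = mean activation of at least 80% with every replicate also reaching 80%; inconclusive = mean reaches 80% but some replicate falls short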;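 also: 0% = neutral control wells and 100% = parthenolide positive control wells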
XiGFP reactiv: X-chromosome reactivation activator; XiGFP mouse fibroblasts, % GFP-positive cells imaging, 3 d; cells co-treated with 5-aza-dC sensitizer; scaled so ellipticine positive control = 100%; activation, % at 7.58 µM; 0.055% of 360,000 active;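 active = mean normalized replicate activation at least 10% and every replicate at or above 10%; inconclusive = only one of the two criteria met; inactive = mean below 10% and not all replicates reach 10%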;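 also: 0% = median of on-plate neutral control wells and 100% = ellipticine 6 µM median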
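System: XiGFP fibroblasts, SV40-immortalized. Medium: DMEM plus 5-aza-dC sensitizer. Doses: single point. Timing: 3 d treatment, 15 min room-temperature fixation. Control set: ellipticine 6 µM.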
esBAF inh: SWI/SNF esBAF complex inhibition. reporter increase, % at 12.5 µM. 2% of 350,000 active. AID 602393. mouse ES cells, Bmi1-luciferase knock-in reporter, 24 h; 100% = twice the neutral-well signal; in the data active = activation above about 40%; inconclusive = no clear call, values can overlap the other calls;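 also: 0% = median of the plate's neutral control wells and 100% = double that signal; a rise in the Bmi1 reporter signal indicates esBAF inhibition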
Active calls of the source: *; u = inconclusive; x = no result shown. Rows were chosen to be rich in hits. Some 2.6% of all compounds tested hit in one or more screens of this group.

SMILES	Vif inh	Wnt bcat act	MITF TRPM1 HTS	XiGFP reactiv	esBAF inh
O=C(c1cc2c(ccc3ccccc32)o1)N1CCCCC1	-0.9	38.1*	31.5	-0.1	-19.3
CC(C)(C)c1ccc(OCCn2ccccc2=O)cc1	-26.0	62.2*	x	x	59.5*
Cc1ccc(SCCSc2nc(N)cc(=O)[nH]2)cc1	-5.5	-0.7	x	0.1	9.9
O=C(Nc1ccc(N2CCCCC2)c(Cl)c1)c1ccc2c(c1)OCCO2	-14.5	14.4	x	x	52.3*
COc1ccc(C(=O)NC(=S)NC(C)(C)C)cc1Br	-10.9	1.2	47.6	x	58.9*
Cc1nc(C)c(-c2csc(Nc3ccc(Cl)cn3)n2)s1	-31.4	0.4	x	0.0	59.5*
CC(Sc1nnc(-c2ccccc2F)o1)C(=O)Nc1ccc(N2CCOCC2)cc1 (configuration not stated)	-1.3	-1.5	34.5	1.2	18.3
Cc1ccc(CC(=O)O/N=C(\N)c2ccccn2)cc1	-4.8	40.3*	27.8	0.0	14.9
CC(C)c1ccc2[nH]c3c(c2c1)[C@@H]1CCN2C(=O)CCC[C@H](C3)[C@H]12	-12.2	15.5	58.2	0.1	80.9*
O=S(=O)(c1ccccc1)N1C[C@H]2[C@@H](c3ccccc31)[C@@H](CO)N2Cc1ccccc1	x	x	x	0.0	-0.9
COCCCC1CCN(C(=O)c2cc(COc3cc(C)ccc3C)on2)CC1	-0.4	29.4	u	0.2	104.3*
CC1Cc2ccccc2N1C(=O)/C=C/c1cccc(F)c1 (configuration not stated)	-3.8	13.7	95.5*	0.0	89.5*
Cc1cccc(OCC(=O)O/N=C(\N)c2ccccn2)c1C	x	20.1	u	x	71.8*
CCCC#Cc1ccc([C@@H]2[C@H](CO)N3C(=O)CN(C(=O)Nc4ccccc4)C[C@@H]23)cc1	x	x	x	0.2	x
O=C(Nc1nccs1)c1ccc(Br)cc1	-35.5	12.1	u	-0.1	43.1*
Oc1csc(Cc2nc(-c3ccc(-c4ccccc4)cc3)cs2)n1	3.2	x	5.1	x	34.3
COc1ccc(-c2cc(C(=O)Nc3ccccc3F)on2)cc1	11.4	11.1	95.0*	0.1	x
c1ccc(CSc2nnc(-c3c[nH]c4ccccc34)o2)cc1	4.9	11.1	64.3	x	53.4*
Cc1[nH]c2ccccc2c1/C=N/Nc1nc(N2CCCCC2)nc(N2CCCCC2)n1	-3.4	-10.3	11.4	0.1	x
O=C(Nc1ccc(F)cc1)N1CC(=O)N2[C@H](CO)[C@@H](c3ccc(C#Cc4ccccc4)cc3)[C@@H]2C1	x	x	x	0.2	x
CCOC(=O)C(CNc1ccc(OCc2ccccc2)cc1)NC(=O)c1ccccc1 (configuration not stated)	x	43.9*	x	0.4	x
CCC(=O)N1C[C@H](O)COC[C@H]2O[C@H](CC(=O)N3CCCCC3)CC[C@@H]21	x	x	x	0.3	-1.3
C[C@@H]1CN([C@H](C)CO)S(=O)(=O)c2ccc(-c3ccc(F)cc3)cc2O[C@@H]1CN(C)C(=O)C1CC1	x	x	x	-0.3	2.3
COc1ccc(-c2csc(NC(=O)C3=COCCO3)n2)cc1OC	6.6	35.2*	73.6	0.0	65.5*
O=C(NCCO)c1ccc2c3n(nc2c1)-c1ccccc1CO3	3.1	36.5*	72.8	0.0	1.8
SMILES	Vif inh	Wnt bcat act	MITF TRPM1 HTS	XiGFP reactiv	esBAF inh
COCC(=O)N1CCC2(CC1)CN(C(=O)CN1CCOCC1)[C@H](CO)c1c2c2ccc(OC)cc2n1C	x	x	x	0.3	x
CCOC(=O)C1(Cc2cccc(F)c2)CCN(Cc2nc(CC)[nH]c2C)CC1	85.1*	-0.4	5.2	0.0	-5.0
COc1cccc(NC(=O)c2nn(C)cc2Br)c1	-5.8	x	41.0	x	54.8*
C[C@@H]1CCCCO[C@@H](CN(C)C(=O)Nc2ccccc2)[C@H](C)CN([C@@H](C)CO)C(=O)c2cc(NC(=O)CCCN(C)C)ccc2O1	x	x	x	0.2	7.8
O=C(C[C@@H]1C=C[C@@H](NC(=O)CCN2CCCCC2)[C@H](CO)O1)Nc1ccccc1	x	x	x	-0.2	x
COc1ccccc1CNC(=O)C[C@H]1C[C@@H]2c3cc(NC(=O)CN(C)C)ccc3O[C@@H]2[C@@H](CO)O1	x	x	x	0.2	0.8
CC(C)NC(=O)Nc1ccc2c(c1)C(=O)N([C@@H](C)CO)C[C@@H](C)[C@H](CN(C)CC1CCCCC1)O2	x	x	x	0.2	-0.5
Cc1[nH]nc(C(F)(F)F)c1CCC(=O)NC1CCCCCC1	58.5*	-2.3	-0.9	0.4	-5.2
COc1ccc2oc(-c3ccco3)cc(=O)c2c1	4.3	38.2*	77.8	0.2	19.7
COc1cc2oc3ccccc3c(=O)c2cc1OC	0.8	x	46.2	x	5.6
C[C@@H]1CN([C@H](C)CO)C(=O)CCCn2nncc2CO[C@H]1CN(C)C(=O)CCCN(C)C	x	x	x	-0.5	x
